ChEMBL document CHEMBL4351018, “Novel phenanthridin-6(5H)-one derivatives as potent and selective BET bromodomain inhibitors: Rational design, synthesis and biological evaluation” (Eur J Med Chem, 2019)

Columns and labels:
[1] = system: A549; assay: Induction of apoptosis in human A549 cells assessed as early apoptotic cells at 3.0 uM incubated for 48 hrs by annexin V-FITC/PI double staining based flow cytometric analysis (reference value: 1.76%); assay type: functional
[2] = system: A549; assay: Induction of cell cycle arrest in human A549 cells assessed as accumulation at […] phase at 5.0 uM incubated for 48 hrs by BrdU/PI staining based flow cytometric analysis; assay type: functional
Method in brief: (§1)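 Subconfluent A549 cells exposed 48 h to 0.3–5.0 μM with DMSO vehicle control. Pulse-labelled with 10 μM BrdU for 30 min at 37 °C before harvest. Fixed in 70% ethanol, denatured in 2 M HCl, neutralised, then stained with fluorescein anti-BrdU antibody and propidium iodide. Analysed by flow cytometry with 488 nm excitation.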

[3] = system: A549; assay: Induction of apoptosis in human A549 cells assessed as necrotic cells at 1.0 uM incubated for 48 hrs by annexin V-FITC/PI double staining based flow cytometric analysis (reference value: 0%); assay type: functional
[4] = system: A549; assay: Induction of cell cycle arrest in human A549 cells assessed as accumulation at […] phase at 1.0 uM incubated for 48 hrs by BrdU/PI staining based flow cytometric analysis; assay type: functional; method in brief: as §1
[5] = system: A549; assay: Induction of cell cycle arrest in human A549 cells assessed as accumulation at […] phase at 0.3 uM incubated for 48 hrs by BrdU/PI staining based flow cytometric analysis; assay type: functional; method in brief: as §1
[6] = AUC (0 to infinity) in Sprague-Dawley rat at 2.5 mg/kg, iv measured for 0.083 to 24 hrs by LC-MS/MS/MS analysis; assay type: ADME, organism-based; design: dose 2.5 mg/kg, time infinity, route intravenous; conditions: in vivo
[7] = system: HepG2; assay: Antiproliferative activity against human HepG2 cells incubated for 48 hrs by MTT assay; assay type: functional, cell-based; conditions: HepG2, 48 h
Method in brief: (§2)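 Cells kept in DMEM or RPMI 1640 with 10% FBS at 37 °C, 5% CO2. MTT added for 4 h at 37 °C, formazan dissolved in DMSO, OD read at 570 nm. Survival % taken relative to blank and control wells. Triplicate runs; IC50 from curve fit.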

[8] = Cmax in Sprague-Dawley rat at 2.5 mg/kg, iv measured for 0.083 to 24 hrs by LC-MS/MS analysis; assay type: ADME, organism-based; design: dose 2.5 mg/kg, route intravenous; conditions: in vivo
[9] = system: A549; assay: Induction of apoptosis in human A549 cells assessed as necrotic cells at 5.0 uM incubated for 48 hrs by annexin V-FITC/PI double staining based flow cytometric analysis (reference value: 0%); assay type: functional
[10] = Oral bioavailability in Sprague-Dawley rat at 10 mg/kg measured for 0.083 to 24 hrs by LC-MS/MS analysis; assay type: ADME, organism-based; conditions: in vivo
[11] = system: A549; assay: Induction of apoptosis in human A549 cells assessed as late apoptotic cells at 3.0 uM incubated for 48 hrs by annexin V-FITC/PI double staining based flow cytometric analysis (reference value: 0.039%); assay type: functional
[12] = MRT (0 to t) in Sprague-Dawley rat at 2.5 mg/kg, iv measured for 0.083 to 24 hrs by LC-MS/MS analysis; assay type: ADME, organism-based; conditions: in vivo
[13] = system: PANC-1; assay: Antiproliferative activity against human PANC1 cells incubated for 48 hrs by MTT assay; assay type: functional, cell-based; conditions: PANC-1, 48 h; method in brief: as §2
[14] = system: A549; assay: Induction of apoptosis in human A549 cells incubated for 48 hrs by annexin V-FITC/PI double staining based flow cytometric analysis; assay type: functional, cell-based
[15] = Tmax in Sprague-Dawley rat at 2.5 mg/kg, iv measured for 0.083 to 24 hrs by LC-MS/MS analysis; assay type: ADME, organism-based; conditions: in vivo
[16] = AUC (0 to t) in Sprague-Dawley rat at 10 mg/kg, po measured for 0.083 to 24 hrs by LC-MS/MS analysis; assay type: ADME, organism-based; design: time 0.083-24 hr, dose 10 mg/kg, route oral; conditions: in vivo
[17] = Tmax in Sprague-Dawley rat at 10 mg/kg, po measured for 0.083 to 24 hrs by LC-MS/MS analysis; assay type: ADME, organism-based; conditions: in vivo
[18] = target: Bromodomain-containing protein 4 (Homo sapiens, UniProt O60885); assay: Binding affinity to recombinant human His-tagged BRD4 bromodomain 2 expressed in […] insect cells using biotinylated H4(1 to 21)K5/8/12/16Ac peptide as substrate at 20 uM preincubated for 30 mins followed by substrate addition and measured after 30 mins by Alpha screen assay relative to control
[19] = system: A549; assay: Antiproliferative activity against human A549 cells incubated for 48 hrs by MTT assay; assay type: functional, cell-based; conditions: A549, 48 h; method in brief: as §2
[20] = Metabolic stability in human liver microsomes assessed as half life at 1 uM measured for 0.025 to 2 hrs in presence of betaNADPH by LC-MS/MS analysis; assay type: ADME, Microsome
Method in brief: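 1 μM compound incubated at 37 °C with human liver microsomes (0.5 mg/mL), 1.7 mM β-NADPH and 3.3 mM MgCl2 in 0.1 M phosphate buffer pH 7.4, with DMSO below 0.1%. Remaining parent measured by LC-MS/MS; half-life from concentration-time regression.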

AUC(0-inf) [6]: 505 ng·h/mL | IC50 [7]: 4.83 µM | Cmax [8]: 96.9 ng/mL | bioavailability [10]: 36.6% | MRT last [12]: 7.93 h | IC50 [13]: 6.7 µM | Tmax [15]: 4.98 min | AUC(0-t) [16]: 566 ng·h/mL | Tmax [17]: 5.33 h | Activity [18]: > 70% | IC50 [19]: 0.75 µM | half-life at 1 µM [20]: 4.17 h
Compound: COc1ccc(Cl)cc1S(=O)(=O)Nc1ccc2[nH]c(=O)c3ccccc3c2c1
Activity [1]: 68.3% | Activity [2]: 81.66% | Activity [3]: 0.044% | Activity [4]: 70.3% | Activity [5]: 60.84% | Activity [9]: 0.036% | Activity [11]: 7.11% | Activity [14]: Dose-dependent effect
